Experimental data as given in ChEMBL document CHEMBL1123311, “Synthesis and antitumor and antiviral properties of 5-halo- and 5-(trifluoromethyl)-2'-deoxyuridine 3',5'-cyclic monophosphates and neutral triesters” (1986).
Converted amounts (≈) assume the structure as drawn.

Tests used:
Human alphaherpesvirus 2 [1] = test: Evaluation of antiviral activity against Herpes simplex virus type 2 (HSV-2) strain 196.; assay type: functional
Outline: (§1)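 Virus-induced cytopathogenicity scored in primary rabbit kidney cell cultures. Value is the minimum concentration reducing cytopathogenicity by 50%. Cytotoxicity on uninfected cells was read as the minimal concentration causing a microscopically detectable change in normal cell morphology, tested up to 400 μg/mL.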

Human alphaherpesvirus 2 [2] = test: Evaluation of antiviral activity against Herpes simplex virus type 2 (HSV-2) strain G; assay type: functional; outline: as §1
Human alphaherpesvirus 2 [3] = test: Evaluation of antiviral activity against Herpes simplex virus type 2 (HSV-2) strain Lyons; assay type: functional; outline: as §1
Human alphaherpesvirus 1 [4] = test: Evaluation of antiviral activity against Herpes simplex virus type 1 (HSV-1) strain F; assay type: functional; outline: as §1
Human alphaherpesvirus 1 [5] = test: Evaluation of antiviral activity against Herpes simplex virus type 1 (HSV-1) strain McIntyre; assay type: functional; outline: as §1
L1210 [6] = test: Evaluation of antitumor activity against mutant murine leukemia L1210 cells; assay type: functional; details: Mus musculus, read-out: ID50 (the source's name)
Outline: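 Proliferation of mutant murine leukemia L1210/BdUrd cells, selected from parental L1210/0 for growth in 260 μg/mL 5-bromo-2'-deoxyuridine. Value is the dose inhibiting proliferation by 50%.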

L1210 [7] = test: Evaluation of cytostatic activity by using antitumor assays against murine leukemia L1210 cells; assay type: functional; details: Mus musculus, read-out: ID50 (the source's name)
[8] = tested on: Vesicular stomatitis virus; test: Evaluation of antiviral activity against Vesicular stomatitis virus.; assay type: functional; outline: as §1
Vaccinia virus = test: Evaluation of antiviral activity against Vaccinia virus; assay type: functional; details: Orthopoxvirus vaccinia; outline: as §1
Raji = test: Evaluation of antitumor activity against thymidine kinase deficient Raji cell line; assay type: functional; details: Homo sapiens, read-out: ID50 (the source's name)
Homo sapiens = organism: Homo sapiens; test: Evaluation for antitumor activity against human lymphoblast Raji cells; assay type: functional; details: for IC50: Homo sapiens, Raji, read-out: ID50 (the source's name)
Human alphaherpesvirus 1 [9] = test: Evaluation of antiviral activity against Herpes simplex virus type 1 (HSV-1) strain KOS.; assay type: functional; outline: as §1
[10] = target: Thymidylate synthase (Mus musculus) (UniProt P07607)
Chain of Thymidylate synthase (Mus musculus) (P07607 whole entry, looked up): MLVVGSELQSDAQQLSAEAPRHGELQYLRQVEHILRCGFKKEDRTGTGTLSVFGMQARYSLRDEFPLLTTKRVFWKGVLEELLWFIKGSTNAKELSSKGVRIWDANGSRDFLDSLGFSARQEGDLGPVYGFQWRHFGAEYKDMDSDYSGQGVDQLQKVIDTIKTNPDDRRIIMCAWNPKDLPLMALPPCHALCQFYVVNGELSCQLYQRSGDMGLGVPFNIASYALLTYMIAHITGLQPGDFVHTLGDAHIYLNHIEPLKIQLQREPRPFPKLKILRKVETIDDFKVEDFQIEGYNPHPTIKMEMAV

[11] = target: Thymidylate synthase (Mus musculus) (UniProt P07607); test: Compound was evaluated for the inhibition of L1210 Thymidylate synthase
Outline: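 Thymidylate (dTMP) synthetase inhibition measured with a partially purified extract of L1210 cells as the enzyme source.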

Human alphaherpesvirus 1 [12] = test: Compound was evaluated for the antiviral activity against Herpes simplex virus type 1 (HSV-1) strain F; assay type: functional; details: read-out: ID50 (the source's name); outline: as §1
Human alphaherpesvirus 1 [13] = test: Compound was evaluated for the antiviral activity against Herpes simplex virus type 1 (HSV-1) strain KOS.; assay type: functional; details: read-out: ID50 (the source's name); outline: as §1
[14] = target: Thymidylate synthase (Mus musculus) (UniProt P07607); test: Compound was evaluated for the inhibition of L1210 thymidylate synthetase (L1210 dTMP)
Outline: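 Enzyme source was a partially purified extract of murine leukemia L1210 cells. The dTMP synthetase assay followed an earlier published method, and no reaction conditions are given here.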

Row | Structure (SMILES) | MIC50 (Human alphaherpesvirus 2 [1]) | MIC50 (Human alphaherpesvirus 2 [2]) | MIC50 (Human alphaherpesvirus 2 [3]) | MIC50 (Human alphaherpesvirus 1 [4]) | MIC50 (Human alphaherpesvirus 1 [5]) | IC50 (L1210 [6]) | IC50 (L1210 [7]) | MIC50 [8] | MIC50 (Vaccinia virus) | IC50 (Raji) | IC50 (Homo sapiens) | MIC50 (Human alphaherpesvirus 1 [9]) | Ki/Km [10] | Ki/Km [11] | IC50 (Human alphaherpesvirus 1 [12]) | IC50 (Human alphaherpesvirus 1 [13]) | Ki/Km [14] | ID50 (Homo sapiens)
1 | O=c1[nH]c(=O)n([C@H]2C[C@H](O)[C@@H](COP(=O)(O)O)O2)cc1I | 0.7 µg/mL (≈ 1.61 µM) | 0.4 µg/mL (≈ 0.921 µM) | 0.2 µg/mL (≈ 0.461 µM) | 0.4 µg/mL (≈ 0.921 µM) | 0.2 µg/mL (≈ 0.461 µM) | > 500 µg/mL | 31 µg/mL (≈ 71.4 µM) | > 400 µg/mL | 0.2 µg/mL (≈ 0.461 µM) | > 500 µg/mL | 6.8 µg/mL (≈ 15.7 µM) | 0.2 µg/mL (≈ 0.461 µM) | 3.54 | – | – | – | – | –
2 | N.O=c1[nH]c(=O)n([C@H]2C[C@@H]3O[PH](O)(O)OC[C@H]3O2)cc1C(F)(F)F | 40 µg/mL | 10 µg/mL | 10 µg/mL | 20 µg/mL | 10 µg/mL | 22 µg/mL | 0.116 µg/mL | > 400 µg/mL | 0.4 µg/mL | ≥ 500 µg/mL | 1.81 µg/mL | 10 µg/mL | – | 30.4 | – | – | – | –
3 | O=c1[nH]c(=O)n([C@H]2C[C@H](O)[C@@H](COP(=O)(O)O)O2)cc1F [5-FLUORODEOXYURIDYLATE] | 100 µg/mL (≈ 307 µM) | 7 µg/mL (≈ 21.5 µM) | 20 µg/mL (≈ 61.3 µM) | 10 µg/mL (≈ 30.7 µM) | 10 µg/mL (≈ 30.7 µM) | 3 µg/mL (≈ 9.2 µM) | 0.003 µg/mL (≈ 0.0092 µM) | > 200 µg/mL | 0.2 µg/mL (≈ 0.613 µM) | 2.41 µg/mL (≈ 7.39 µM) | 0.013 µg/mL (≈ 0.0399 µM) | 10 µg/mL (≈ 30.7 µM) | – | 0.018 | – | – | – | –
4 | O=c1[nH]c(=O)n([C@H]2C[C@H](O)[C@@H](CO)O2)cc1Cl [CHLORODEOXYURIDINE] | 2 µg/mL (≈ 7.61 µM) | 1 µg/mL (≈ 3.81 µM) | 2 µg/mL (≈ 7.61 µM) | 0.7 µg/mL (≈ 2.67 µM) | 2 µg/mL (≈ 7.61 µM) | 339 µg/mL (≈ 1290 µM) | 21.3 µg/mL (≈ 81.1 µM) | > 400 µg/mL | 0.2 µg/mL (≈ 0.761 µM) | > 1000 µg/mL | 8.54 µg/mL (≈ 32.5 µM) | 2 µg/mL (≈ 7.61 µM) | – | – | – | – | – | –
5 | N.O=c1[nH]c(=O)n([C@H]2C[C@@H]3O[PH](O)(O)OC[C@H]3O2)cc1I | 20 µg/mL | 10 µg/mL | 7 µg/mL | 2 µg/mL | 7 µg/mL | > 500 µg/mL | ≥ 500 µg/mL | > 400 µg/mL | 2 µg/mL | > 500 µg/mL | 54 µg/mL | 2 µg/mL | – | > 355 | – | – | – | –
6 | COP1(=O)OC[C@H]2O[C@@H](n3cc(I)c(=O)[nH]c3=O)C[C@@H]2O1 (stereo not given in full) | 300 µg/mL (≈ 698 µM) | 300 µg/mL (≈ 698 µM) | 150 µg/mL (≈ 349 µM) | – | 70 µg/mL (≈ 163 µM) | – | – | > 400 µg/mL | 20 µg/mL (≈ 46.5 µM) | – | – | – | – | – | 150 µg/mL (≈ 349 µM) | 150 µg/mL (≈ 349 µM) | – | –
7 | N.O=c1[nH]c(=O)n([C@H]2C[C@@H]3O[PH](O)(O)OC[C@H]3O2)cc1F | ≥ 400 µg/mL | ≥ 300 µg/mL | ≥ 200 µg/mL | > 400 µg/mL | > 400 µg/mL | 7.4 µg/mL | 0.06 µg/mL | > 400 µg/mL | 1.5 µg/mL | 19 µg/mL | 0.164 µg/mL | > 400 µg/mL | – | – | – | – | 38 | –
8 | O=c1[nH]c(=O)n([C@H]2C[C@H](O)[C@@H](CO)O2)cc1C(F)(F)F [TRIFLURIDINE] | 1 µg/mL (≈ 3.38 µM) | 0.6 µg/mL (≈ 2.03 µM) | 1 µg/mL (≈ 3.38 µM) | 0.7 µg/mL (≈ 2.36 µM) | 0.7 µg/mL (≈ 2.36 µM) | 47 µg/mL (≈ 159 µM) | 0.006 µg/mL (≈ 0.0203 µM) | > 40 µg/mL | 0.2 µg/mL (≈ 0.675 µM) | 180 µg/mL (≈ 608 µM) | 0.15 µg/mL (≈ 0.506 µM) | 0.7 µg/mL (≈ 2.36 µM) | – | – | – | – | – | –
9 | O=c1[nH]c(=O)n([C@H]2C[C@@H]3OP(=O)(OCc4ccccc4)OC[C@H]3O2)cc1I (stereo not given in full) | 70 µg/mL (≈ 138 µM) | 20 µg/mL (≈ 39.5 µM) | 7 µg/mL (≈ 13.8 µM) | 7 µg/mL (≈ 13.8 µM) | 20 µg/mL (≈ 39.5 µM) | > 100 µg/mL | > 100 µg/mL | > 200 µg/mL | 2 µg/mL (≈ 3.95 µM) | > 100 µg/mL | > 100 µg/mL | 20 µg/mL (≈ 39.5 µM) | – | – | – | – | – | 69 µg/mL (≈ 136 µM)
